For orientation: IC50 means the concentration needed to halve the response being measured. Read a high IC50 as weaker potency. A word on the IC90: it is the point of the concentration-response curve where the effect stands at 90%. The low end stands for greater potency, the high end for weaker potency.

For one assay, the system named is Human alphaherpesvirus 1. Nature of the assay: Antiviral activity against herpes simplex virus type 1 (HSV-1) in an ELISA assay. Format: functional, organism-based. An outline of the steps:
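BSC-1 cells (10 000/well, MEM(E) + 10% calf serum) incubated overnight at 37 °C, then given drug in quadruplicate with HSV-1 at 100 PFU/well. After 3 days at 37 °C, plates were blocked and probed with HRP-conjugated rabbit anti-HSV-1 antibody and developed with tetramethylbenzidine. Absorbance was read at 450 and 570 nm. Percent reduction was taken versus virus without drug.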
(ELISA stands for enzyme-linked immunosorbent assay.)

The subject of assay [1] is Human betaherpesvirus 5. Nature of the assay: Antiviral activity against human cytomegalovirus (HCM virus) in plaque assay. It is filed as functional, organism-based. An outline of the steps: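 HCMV Towne strain (plaque-purified P_O) at ca. 100 PFU/cm² on HFF cell sheets. After adsorption, compound in growth medium was added to duplicate wells at four to eight concentrations. Incubated 7 days at 37 °C, then crystal violet staining and microscopic plaque counts. Percent plaque reduction versus no drug; IC50 from regression lines.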

Assay [2] concerns KB. The assay can be described thus: Inhibitory activity of compound against KB cell growth. Format: functional, cell-based. The settings on record: Homo sapiens. An outline of the steps:
(§1)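 KB cells plated at 3000-5000 cells/well and held overnight at 37 °C. Compound added in quadruplicate at six to eight concentrations, then 48 h at 37 °C in CO₂ (about two population doublings). Cells fixed with 95% ethanol, stained with 0.1% crystal violet, dye eluted with acidified ethanol and read at 570 nm. IC50 from regression.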

A further assay has as its system HFF. Nature of the assay: Visual cytotoxicity of compound on HFF cells at time of HCMV plaque enumeration. Format: functional, cell-based. Particulars: Homo sapiens. A digest of the protocol:
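Stationary, uninfected HFF cells in the HCMV plaque assay were scored microscopically for cytotoxicity when plaques were enumerated, after 7 days at 37 °C.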

For assay [3], the system named is KB. Nature of the assay: Inhibitory activity of compound against KB cell growth [>-indicates IC50/IC90 was not reached at the noted (highest) concentration tested]. Format: functional, cell-based. The settings on record: Homo sapiens. An outline of the steps: as §1
Assay [4] relates to Human betaherpesvirus 5. The assay can be described thus: Antiviral activity of compound against HCM virus in yield reduction experiments. Format: functional. An outline of the steps:
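HFF cells infected with HCMV (Towne) at moi 0.5-1 PFU/cell, then given compound serially diluted 1:3 (100 to 0.14 µM) in duplicate. After 7 days at 37 °C, one freeze-thaw cycle. Progeny virus was titered by 1:3 serial dilution on fresh HFF monolayers with plaque counting. IC90 reported.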

A value given as a limit tells only on which side of the number the result lay.

For `CN(C)c1nc2c(Cl)cc(Cl)cc2n1COCCO`, the IC50 in the assay with Human alphaherpesvirus 1 and in the assay on Human betaherpesvirus 5 [1] was over 100 µM throughout.

Take `Nc1nc2cc(Cl)c(Cl)cc2n1COCCO`: the IC50 in the assay on Human alphaherpesvirus 1, with KB [2], with Human betaherpesvirus 5 [1] and in the assay with HFF was over 100 µM each time.

In the case of `CNc1nc2c(Cl)c(Cl)ccc2n1COC(CO)CO`, the IC50 in the assay on Human alphaherpesvirus 1, in the assay on Human betaherpesvirus 5 [1], in the assay on KB [3] and with HFF was over 100 µM each time.

Consider `OCC(CO)OCn1c(S)nc2cc(Cl)c(Cl)cc21`, for which the IC50 in the assay with Human alphaherpesvirus 1 is 55 µM; in the assay on Human betaherpesvirus 5 [1], over 100 µM; with KB [3], over 100 µM; in the assay with HFF, over 100 µM.

Consider `OCCOCn1c(Br)nc2c(Cl)c(Cl)ccc21`, for which the IC50 with Human alphaherpesvirus 1, with KB [2], in the assay on Human betaherpesvirus 5 [1] and in the assay with HFF was over 100 µM in each case.

Take `OCC(CO)OCn1c(S)nc2c(Cl)c(Cl)ccc21`: the IC50 in the assay with Human alphaherpesvirus 1, with Human betaherpesvirus 5 [1], in the assay with KB [3] and in the assay with HFF was over 100 µM each time.

In the case of `OCCOCn1c(S)nc2cc(Cl)c(Cl)cc21`, the IC50 in the assay on Human alphaherpesvirus 1 was over 100 µM; in the assay on KB [2], over 100 µM; in the assay with Human betaherpesvirus 5 [1], over 100 µM; in the assay on HFF, 100 µM.

In the case of `Nc1nc2cc(Cl)c(Cl)cc2n1COC(CO)CO`, the IC50 in the assay on Human alphaherpesvirus 1, with Human betaherpesvirus 5 [1], in the assay on KB [3] and in the assay on HFF was over 100 µM throughout.

In the case of `OCC(CO)OCn1c(Cl)nc2c(Cl)c(Cl)ccc21`, the IC50 with Human alphaherpesvirus 1 was 100 µM; with Human betaherpesvirus 5 [1] it was over 100 µM; in the assay with KB [3] it was over 100 µM; in the assay with HFF, over 100 µM.

As to `CNc1nc2c(Cl)cc(Cl)cc2n1COC(CO)CO`, the IC50 with Human betaherpesvirus 5 [1] was over 100 µM; with HFF it was 100 µM.

Regarding `OCC(CO)OCn1c(S)nc2c(Cl)cc(Cl)cc21`, the IC50 with Human alphaherpesvirus 1, in the assay on Human betaherpesvirus 5 [1], in the assay with KB [3] and in the assay with HFF was over 100 µM each time.

`CNc1nc2cc(Cl)c(Cl)cc2n1COC(CO)CO`: the IC50 with Human alphaherpesvirus 1, with Human betaherpesvirus 5 [1], with KB [3] and with HFF was over 100 µM in each case.

Consider `OCC(CO)OCn1c(Br)nc2cc(Cl)c(Cl)cc21`, for which the IC50 in the assay with Human alphaherpesvirus 1 is 100 µM; in the assay on Human betaherpesvirus 5 [1], over 100 µM; in the assay on KB [3] it was over 100 µM; in the assay with HFF, over 100 µM. Moreover, the 90% effect level in the assay on Human betaherpesvirus 5 [4] (IC90) was put at 25 µM.

On to `OCC(CO)OCn1c(SCc2ccccc2)nc2c(Cl)c(Cl)ccc21`, for which the IC50 was 55 µM with Human alphaherpesvirus 1, 35 µM in the assay on Human betaherpesvirus 5 [1], 60 µM with KB [3] and 32 µM with HFF.

As for `CNc1nc2cc(Cl)c(Cl)cc2n1COCCO`, the IC50 with Human alphaherpesvirus 1, with KB [2], in the assay on Human betaherpesvirus 5 [1] and in the assay with HFF was over 100 µM in each case.

On to `OCC(CO)OCn1cnc2c(Cl)c(Cl)ccc21`, for which the IC50 in the assay with Human alphaherpesvirus 1, in the assay with Human betaherpesvirus 5 [1], in the assay on KB [3] and in the assay on HFF was over 100 µM each time.

Turning to `OCC(CO)OCn1c(Cl)nc2c(Cl)cc(Cl)cc21`, the IC50 in the assay on Human betaherpesvirus 5 [1] and with HFF was over 100 µM each time.

Regarding `OCCOCn1cnc2c(Cl)cc(Cl)cc21`, the IC50 with Human alphaherpesvirus 1, with KB [2], in the assay with Human betaherpesvirus 5 [1] and in the assay with HFF was over 100 µM each time.

`OCCOCn1c(Cl)nc2c(Cl)cc(Cl)cc21`: the IC50 in the assay with Human alphaherpesvirus 1 and in the assay with Human betaherpesvirus 5 [1] was over 100 µM each time.

Regarding `OCC(CO)OCn1c(Br)nc2c(Cl)c(Cl)ccc21`, the IC50 with Human alphaherpesvirus 1, in the assay with Human betaherpesvirus 5 [1], in the assay with KB [3] and in the assay on HFF was over 100 µM in each case.

For `Nc1nc2c(Cl)c(Cl)ccc2n1COC(CO)CO`, the IC50 in the assay with Human alphaherpesvirus 1, in the assay on Human betaherpesvirus 5 [1], with KB [3] and in the assay with HFF was over 100 µM throughout.

As for `CNc1nc2c(Cl)c(Cl)ccc2n1COCCO`, the IC50 in the assay on Human alphaherpesvirus 1, with KB [2], with Human betaherpesvirus 5 [1] and in the assay with HFF was over 100 µM in each case.

Turning to `CNc1nc2c(Cl)cc(Cl)cc2n1COCCO`, the IC50 in the assay on Human alphaherpesvirus 1, in the assay on KB [2], in the assay with Human betaherpesvirus 5 [1] and in the assay with HFF was over 100 µM throughout.

On to `OCCOCn1c(SCc2ccccc2)nc2cc(Cl)c(Cl)cc21`, for which the IC50 in the assay on Human alphaherpesvirus 1 worked out at 45 µM; with KB [2], 55 µM; in the assay with Human betaherpesvirus 5 [1], 40 µM; in the assay with HFF, 32 µM.

For `CN(C)c1nc2cc(Cl)c(Cl)cc2n1COC(CO)CO`, the IC50 with Human alphaherpesvirus 1, in the assay with Human betaherpesvirus 5 [1], with KB [3] and in the assay on HFF was over 100 µM throughout.

Turning to `OCCOCn1c(Br)nc2c(Cl)cc(Cl)cc21`, the IC50 in the assay with Human alphaherpesvirus 1, in the assay with KB [2], in the assay on Human betaherpesvirus 5 [1] and in the assay with HFF was over 100 µM throughout.

With `OCCOCn1c(Cl)nc2cc(Cl)c(Cl)cc21`, the IC50 in the assay on Human alphaherpesvirus 1 was over 100 µM; in the assay on KB [2] it was over 320 µM; with Human betaherpesvirus 5 [1], over 320 µM; with HFF, over 320 µM.

As for `OCCOCn1c(SCc2ccccc2)nc2c(Cl)cc(Cl)cc21`, the IC50 was over 100 µM in the assay with Human alphaherpesvirus 1, over 100 µM in the assay with KB [2], 50 µM with Human betaherpesvirus 5 [1] and 32 µM with HFF.

`CN(C)c1nc2cc(Cl)c(Cl)cc2n1COCCO`: the IC50 in the assay with Human alphaherpesvirus 1, in the assay with KB [2], in the assay on Human betaherpesvirus 5 [1] and in the assay on HFF was over 100 µM each time.

Regarding `Nc1nc2c(Cl)cc(Cl)cc2n1COC(CO)CO`, the IC50 in the assay on Human betaherpesvirus 5 [1] was over 100 µM; with HFF, 100 µM.

Consider `OCCOCn1c(S)nc2c(Cl)cc(Cl)cc21`, for which the IC50 in the assay with Human alphaherpesvirus 1, in the assay with KB [2], in the assay with Human betaherpesvirus 5 [1] and in the assay with HFF was over 100 µM in each case.

As for `OCC(CO)OCn1c(SCc2ccccc2)nc2cc(Cl)c(Cl)cc21`, the IC50 in the assay with Human alphaherpesvirus 1, with Human betaherpesvirus 5 [1], in the assay with KB [3] and in the assay on HFF was over 100 µM throughout.

For `Nc1nc2c(Cl)c(Cl)ccc2n1COCCO`, the IC50 with Human alphaherpesvirus 1, in the assay on KB [2], with Human betaherpesvirus 5 [1] and in the assay on HFF was over 100 µM in each case.

On to `Nc1nc2c(Cl)cc(Cl)cc2n1COCCO`, for which the IC50 in the assay with Human alphaherpesvirus 1 was 100 µM; in the assay on KB [2] it was over 100 µM; in the assay with Human betaherpesvirus 5 [1] it was over 100 µM.

As to `OCCOCn1c(S)nc2c(Cl)c(Cl)ccc21`, the IC50 with Human alphaherpesvirus 1, with KB [2], with Human betaherpesvirus 5 [1] and in the assay on HFF was over 100 µM each time.

As to `CN(C)c1nc2c(Cl)c(Cl)ccc2n1COC(CO)CO`, the IC50 with Human alphaherpesvirus 1, with Human betaherpesvirus 5 [1], with KB [3] and in the assay with HFF was over 100 µM each time.

As to `OCC(CO)OCn1c(Cl)nc2cc(Cl)c(Cl)cc21`, the IC50 with Human alphaherpesvirus 1, in the assay with Human betaherpesvirus 5 [1], in the assay on KB [3] and in the assay on HFF was over 100 µM throughout.

As to `OCCOCn1c(Br)nc2cc(Cl)c(Cl)cc21`, the IC50 with Human alphaherpesvirus 1, in the assay with KB [2], in the assay on Human betaherpesvirus 5 [1] and in the assay on HFF was over 100 µM in each case.

As to `Nc1nc2c(ncn2COC(CO)CO)c(=O)[nH]1` [GANCICLOVIR], the IC50 in the assay on KB [3] and with HFF was over 100 µM throughout. The 90% effect concentration (IC90) with Human betaherpesvirus 5 [4] was found to be 1.6 µM.

In the case of `OCCOCn1c(SCc2ccccc2)nc2c(Cl)c(Cl)ccc21`, the IC50 in the assay on Human alphaherpesvirus 1 is over 100 µM; in the assay with KB [2], 35 µM; in the assay on Human betaherpesvirus 5 [1] it was 30 µM; in the assay on HFF, 32 µM.

Turning to `OCC(CO)OCn1cnc2cc(Cl)c(Cl)cc21`, the half-inhibitory concentration (IC50) in the assay with Human alphaherpesvirus 1, in the assay with Human betaherpesvirus 5 [1], in the assay on KB [3] and with HFF was over 100 µM each time.

Turning to `OCCOCn1cnc2cc(Cl)c(Cl)cc21`, the IC50 with Human alphaherpesvirus 1, in the assay with KB [2], with Human betaherpesvirus 5 [1] and in the assay with HFF was over 100 µM throughout.

For the molecule `OCC(CO)OCn1c(Br)nc2c(Cl)cc(Cl)cc21`, the IC50 with Human betaherpesvirus 5 [1] was 136 µM; in the assay on KB [3] it was over 100 µM; in the assay on HFF, 161 µM. This molecule also had an IC90 in the assay on Human betaherpesvirus 5 [4] of 50 µM.

Regarding `CN(C)c1nc2c(Cl)cc(Cl)cc2n1COC(CO)CO`, the IC50 in the assay on Human alphaherpesvirus 1, with Human betaherpesvirus 5 [1], in the assay with KB [3] and with HFF was over 100 µM throughout.

As to `OCCOCn1cnc2c(Cl)c(Cl)ccc21`, the IC50 in the assay on Human alphaherpesvirus 1, with KB [2], in the assay with Human betaherpesvirus 5 [1] and in the assay with HFF was over 100 µM throughout.

Take `OCCOCn1c(Cl)nc2c(Cl)c(Cl)ccc21`: the IC50 with Human alphaherpesvirus 1, in the assay with KB [2], with Human betaherpesvirus 5 [1] and in the assay with HFF was over 100 µM in each case.

Values taken from ChEMBL document CHEMBL1129492, “Structure-activity relationships among 2-substituted 5,6-dichloro-, 4,6-dichloro-, and 4,5-dichloro-1-[(2-hydroxyethoxy) methyl]- and -1-[(1,3-dihydroxy-2-propoxy) methyl]benzimidazoles” (J Med Chem, 1996).
